Columns and labels:
[1] = Binding affinity to Mycobacterium tuberculosis APS reductase
Method in brief: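 Timed aliquots quenched in 2% charcoal/20 mM Na2SO3, radiolabeled sulfite in supernatant counted. kobs from single-exponential fit; Ki (=Kd) from kobs dependence on inhibitor concentration.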

[2] = target: T1, Receptor-type tyrosine-protein phosphatase C (Homo sapiens) (UniProt P08575)
T1 sequence (whole entry): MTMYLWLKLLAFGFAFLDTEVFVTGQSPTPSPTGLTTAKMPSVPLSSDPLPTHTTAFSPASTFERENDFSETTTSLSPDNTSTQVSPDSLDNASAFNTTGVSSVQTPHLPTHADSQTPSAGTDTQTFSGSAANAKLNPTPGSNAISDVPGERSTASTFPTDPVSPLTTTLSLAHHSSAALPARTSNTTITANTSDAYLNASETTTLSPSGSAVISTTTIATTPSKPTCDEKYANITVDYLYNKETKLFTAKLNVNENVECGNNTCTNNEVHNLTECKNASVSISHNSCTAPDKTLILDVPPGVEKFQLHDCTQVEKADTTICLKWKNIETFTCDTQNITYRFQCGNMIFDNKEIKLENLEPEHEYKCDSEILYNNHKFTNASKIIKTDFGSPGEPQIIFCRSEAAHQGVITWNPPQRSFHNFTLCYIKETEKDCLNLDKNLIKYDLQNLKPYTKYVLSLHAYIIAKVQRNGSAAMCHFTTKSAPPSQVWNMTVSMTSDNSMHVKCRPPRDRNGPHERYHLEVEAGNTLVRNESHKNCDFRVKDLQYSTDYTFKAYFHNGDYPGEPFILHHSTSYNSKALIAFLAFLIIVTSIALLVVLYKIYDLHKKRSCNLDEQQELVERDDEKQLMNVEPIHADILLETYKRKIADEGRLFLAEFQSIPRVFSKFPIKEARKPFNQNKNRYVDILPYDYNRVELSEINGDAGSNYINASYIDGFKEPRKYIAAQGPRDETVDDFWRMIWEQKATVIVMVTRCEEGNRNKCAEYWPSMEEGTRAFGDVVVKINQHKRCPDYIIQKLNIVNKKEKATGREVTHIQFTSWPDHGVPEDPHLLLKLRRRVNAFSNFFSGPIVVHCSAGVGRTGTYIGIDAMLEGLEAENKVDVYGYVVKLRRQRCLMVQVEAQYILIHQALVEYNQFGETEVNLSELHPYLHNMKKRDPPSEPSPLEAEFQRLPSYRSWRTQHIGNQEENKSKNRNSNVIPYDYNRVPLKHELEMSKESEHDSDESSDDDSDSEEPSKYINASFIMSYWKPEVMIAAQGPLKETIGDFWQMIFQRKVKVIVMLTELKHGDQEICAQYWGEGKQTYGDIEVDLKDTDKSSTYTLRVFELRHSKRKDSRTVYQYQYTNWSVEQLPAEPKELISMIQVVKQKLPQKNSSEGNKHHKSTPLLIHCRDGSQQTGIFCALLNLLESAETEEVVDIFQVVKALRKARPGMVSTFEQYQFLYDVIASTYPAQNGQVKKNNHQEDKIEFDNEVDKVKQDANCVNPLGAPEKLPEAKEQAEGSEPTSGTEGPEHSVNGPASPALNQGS

[3] = test system: Mycobacterium tuberculosis; test: Inhibition of Mycobacterium tuberculosis APS reductase assessed as [35S]sulphite release at 100 uM

| Structure (SMILES) | Kd [1] [µM] | Kinact [2] [M⁻¹ s⁻¹] | inhibition [3] [%] |
| --- | --- | --- | --- |
| O=C1c2cc(F)ccc2-c2cc(F)c([N+](=O)[O-])cc21 | 44.6 | – | – |
| O=C1c2ccccc2-c2c1cc([N+](=O)[O-])cc2[N+](=O)[O-] | 48.1 | – | – |
| O=[N+]([O-])c1ccc(Sc2cccc[n+]2[O-])c2nonc12 | 19.5 | – | – |
| CC(=O)Nc1cc2c(cc1[N+](=O)[O-])-c1ccccc1C2=O | 31.8 | – | – |
| CC(=O)[C@H]1CC[C@H]2C34C=C[C@]5(C[C@@H](O)CC[C@]5(C)C3=CC[C@]12C)[C@H](C(=O)O)[C@@H]4C(=O)O | 127 | – | – |
| O=C1C(=O)c2cc([N+](=O)[O-])ccc2-c2ccccc21 | 6.81 | 4300 | – |
| O=C(O)C[S+]([O-])c1ccc2c3c(cccc13)C(=O)c1ccccc1-2 (centres undefined) | 180 | – | – |
| O=C1c2ccccc2-c2cc([N+](=O)[O-])c([N+](=O)[O-])cc21 | 37.1 | – | > 50 |
| O=C(O)CCc1nnc2c3ccccc3c3ccccc3c2n1 | 46.9 | – | > 50 |
| Nc1nc(Sc2ccc([N+](=O)[O-])c3nonc23)c2nc[nH]c2n1 | 15.2 | – | > 90 |

From ChEMBL document CHEMBL1142533, “Structure-based virtual screening and biological evaluation of Mycobacterium tuberculosis adenosine 5'-phosphosulfate reductase inhibitors” (J Med Chem, 2008)
